Measurements from ChEMBL document CHEMBL1122273, “5-sulfamoylorthanilic acids, a sulfonamide series with salidiuretic activity” (J Med Chem, 1983).

Experiments:
[1] = organism: Rattus norvegicus; test: Diuretic activity in the rats, determined by a modified Lipschitz test; format: functional, Urine
In short: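 Modified Lipschitz test: rats deprived of water 24 h, grouped in threes of similar weight in diuresis funnels. Oral dose of 50 mg/kg, suspended in 2% starch solution, by stomach tube.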

[2] = organism: Rattus norvegicus; test: Saluretic activity in the rat measured as concentration of chloride in urine; format: functional
In short: (§1)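 Rats deprived of food 24 h, water ad libitum, dosed 50 mg/kg by stomach tube as suspension in 2% starch, no extra water load. Groups of three in diuresis funnels; urine over first 5 h collected. Na⁺ and K⁺ by flame photometry, Cl⁻ argentometrically; expressed as mequiv/kg.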

[3] = organism: Rattus norvegicus; test: Saluretic activity in the rat measured as concentration of K+ in urine; format: functional; in short: as §1
[4] = organism: Rattus norvegicus; test: Saluretic activity in the rat measured as concentration of Na+ in urine; format: functional; in short: as §1

SMILES | Diuretic activity [1] [mL/kg] | Saluretic activity [2] [m equiv 5hr-1 kg-1] | Saluretic activity [3] [m equiv 5hr-1 kg-1] | Saluretic activity [4] [m equiv 5hr-1 kg-1]
NS(=O)(=O)c1cc(S(=O)(=O)[O-])c(S(=O)(=O)C2CCCCC2)cc1NCc1ccco1.[Na+] | 0.8 | 1 | 1.1 | 0.4
CN(c1ccccc1)c1cc(NCc2ccco2)c(S(=O)(=O)[O-])cc1S(=O)(=O)N(C)C.[K+] | 1.6 | 1.5 | 1.2 | 1
COc1ccccc1CNc1cc(Cl)c(S(N)(=O)=O)cc1S(=O)(=O)[O-].[Na+] | 0.2 | 0.1 | 0.3 | 0.1
CCC(C)S(=O)(=O)c1cc(NCc2ccco2)c(S(=O)(=O)[O-])cc1S(N)(=O)=O.[Na+] (stereo unspecified) | 4.5 | 8.5 | 1.9 | 6.7
NS(=O)(=O)c1cc(S(=O)(=O)[O-])c(NCc2ccco2)cc1S(=O)(=O)Cc1ccccc1.[K+] | 1 | 0.7 | 0.6 | 0.8
CN(c1ccccc1)c1cc(NCc2ccco2)c(S(=O)(=O)O)cc1S(N)(=O)=O.N | 4.8 | 8.3 | 2.1 | 6.8
NS(=O)(=O)c1cc(S(=O)(=O)[O-])c(NCc2ccco2)cc1Oc1ccc(Cl)cc1.[K+] | 2.2 | 6.4 | 2 | 5.1
CN(c1ccccc1)c1cc(NCc2ccco2)c(S(=O)(=O)[O-])cc1S(N)(=O)=O.[K+] | 3.1 | 7.4 | 1.7 | 6.3
Cc1ccc(Oc2cc(NCc3ccco3)c(S(=O)(=O)[O-])cc2S(N)(=O)=O)cc1C.[K+] | 1.3 | 3.7 | 1.4 | 2.2
CC(C)CS(=O)(=O)c1cc(NCc2ccco2)c(S(=O)(=O)[O-])cc1S(N)(=O)=O.[Na+] | 2.8 | 8.1 | 2.5 | 7.6
NS(=O)(=O)c1cc(S(=O)(=O)[O-])c(NCc2ccco2)cc1S(=O)(=O)CC1CCCCC1.[Na+] | 4.6 | 10.7 | 2.7 | 8.8
NS(=O)(=O)c1cc(S(=O)(=O)[O-])c(NCc2ccco2)cc1Nc1ccccc1Cl.[Na+] | 1.1 | 0.6 | 0.8 | 0.3
CN(Cc1ccco1)c1cc(Cl)c(S(N)(=O)=O)cc1S(=O)(=O)[O-].[Na+] | 0.8 | 0.8 | 0.5 | 0.8
CN(Cc1ccco1)c1cc(Oc2ccccc2)c(S(N)(=O)=O)cc1S(=O)(=O)[O-].[K+] | 1.3 | 1.7 | 1.5 | 0.3
